{"data": "Measured values pooled from the literature", "target": "Mitogen-activated protein kinase kinase kinase 5 (MAP3K5, Homo sapiens, UniProt Q99683)", "One construct used (Q99683 1-1374)": "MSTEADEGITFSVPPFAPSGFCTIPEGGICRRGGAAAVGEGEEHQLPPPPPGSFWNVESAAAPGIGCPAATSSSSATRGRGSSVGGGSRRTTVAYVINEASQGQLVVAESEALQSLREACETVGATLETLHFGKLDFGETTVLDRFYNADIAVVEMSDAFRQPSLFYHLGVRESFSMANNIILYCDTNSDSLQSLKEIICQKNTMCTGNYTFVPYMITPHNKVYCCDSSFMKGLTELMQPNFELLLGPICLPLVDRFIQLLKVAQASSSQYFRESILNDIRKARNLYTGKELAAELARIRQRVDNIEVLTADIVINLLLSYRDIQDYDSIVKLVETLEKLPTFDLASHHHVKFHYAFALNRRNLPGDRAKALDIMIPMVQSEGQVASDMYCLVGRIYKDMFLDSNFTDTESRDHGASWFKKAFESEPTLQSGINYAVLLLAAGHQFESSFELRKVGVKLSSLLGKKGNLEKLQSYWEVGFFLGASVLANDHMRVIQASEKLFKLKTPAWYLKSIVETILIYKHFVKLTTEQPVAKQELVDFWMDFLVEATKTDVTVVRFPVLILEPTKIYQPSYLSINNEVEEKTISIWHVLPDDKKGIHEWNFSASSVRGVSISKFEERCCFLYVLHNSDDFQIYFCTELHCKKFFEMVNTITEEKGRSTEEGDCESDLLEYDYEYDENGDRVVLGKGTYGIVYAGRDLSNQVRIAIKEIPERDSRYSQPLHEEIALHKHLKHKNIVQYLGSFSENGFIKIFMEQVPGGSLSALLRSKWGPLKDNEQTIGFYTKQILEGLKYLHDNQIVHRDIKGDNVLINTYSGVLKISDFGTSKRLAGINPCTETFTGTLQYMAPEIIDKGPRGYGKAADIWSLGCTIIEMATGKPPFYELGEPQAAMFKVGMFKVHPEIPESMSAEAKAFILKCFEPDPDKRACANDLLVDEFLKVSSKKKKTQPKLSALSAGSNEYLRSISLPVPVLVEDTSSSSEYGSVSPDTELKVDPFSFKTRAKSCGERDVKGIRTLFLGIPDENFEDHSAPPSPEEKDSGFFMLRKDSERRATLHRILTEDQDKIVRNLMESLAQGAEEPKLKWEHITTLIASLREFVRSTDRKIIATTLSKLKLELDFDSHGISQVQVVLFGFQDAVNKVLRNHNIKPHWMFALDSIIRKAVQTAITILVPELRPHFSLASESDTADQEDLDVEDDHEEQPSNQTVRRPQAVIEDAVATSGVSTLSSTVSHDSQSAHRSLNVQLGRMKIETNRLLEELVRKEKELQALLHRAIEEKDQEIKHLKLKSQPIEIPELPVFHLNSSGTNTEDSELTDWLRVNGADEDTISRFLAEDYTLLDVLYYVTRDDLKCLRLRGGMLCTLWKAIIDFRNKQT"}
{"Structure (SMILES)": "COc1cc(-c2cn(C3CCc4ccccc4N(CC(F)(F)F)C3=O)nn2)ccc1-n1ccc(C)n1 (stereo not drawn)", "observed": "cell-free assay", "technique": "competition with immobilised ligand", "concentration": "1 µM", "remaining binding": "100%"}
{"Structure (SMILES)": "COc1ncc2cc3ccccc3nc2c1C#N", "observed": "cell-free assay", "technique": "competition with immobilised ligand", "concentration": "5 µM", "remaining binding": "96%"}
{"Structure (SMILES)": "N[C@@H]1CCN(c2nccc(-c3cnn4ncccc34)n2)C1", "observed": "binding", "concentration": "1 µM", "remaining binding": "100%"}
{"Structure (SMILES)": "COCCOc1nc(-c2ccc(Cl)nc2)nc2c1CN(C(=O)c1ncn3ccccc13)CC2", "observed": "cell-free assay", "technique": "competition with immobilised ligand", "concentration": "0.1 µM", "remaining binding": "84%"}
{"Structure (SMILES)": "CC1CCCN1c1nccc(-c2cnn3ncccc23)n1 (stereo not drawn)", "observed": "binding", "concentration": "1 µM", "remaining binding": "79%"}
{"Structure (SMILES)": "N#Cc1ccc(Nc2ccc3[nH]c(=O)[nH]c3c2)c(Cl)c1", "observed": "cell-free assay", "technique": "competition with immobilised ligand", "concentration": "1 µM", "remaining binding": "90%"}
{"Structure (SMILES)": "O=C(NCCCN1CCOCC1)c1ccc(Nc2ncc(Cl)c(-c3ccc(Cl)s3)n2)cc1", "observed": "binding", "technique": "competition with immobilised ligand", "concentration": "1 µM", "remaining binding": "100%"}
{"Structure (SMILES)": "C[C@H](c1ccnc(Nc2nc3ccc(-c4cc(N(C)C)ncn4)cc3[nH]2)c1)N1CCN(C(=O)CC(F)(F)F)CC1", "observed": "cell-free assay", "technique": "competition with immobilised ligand", "concentration": "0.1 µM", "remaining binding": "100%"}
{"Structure (SMILES)": "F[C@@H]1CCN(c2nccc(-c3cnn4ncccc34)n2)C1", "observed": "binding", "concentration": "1 µM", "remaining binding": "83%"}
{"Structure (SMILES)": "C=CC(=O)N1CCC(C(=O)NCC(=O)N2CCN(c3nc(-c4cnc(N)nc4C(F)F)nc(N4CCOCC4)n3)CC2)CC1", "observed": "binding", "technique": "competition with immobilised ligand", "concentration": "1 µM", "remaining binding": "100%"}
{"Structure (SMILES)": "FC(F)(F)Oc1cccc(-c2cnc3ccc(-c4ccncc4)nn23)c1", "observed": "cell-free assay", "technique": "competition with immobilised ligand", "concentration": "5 µM", "remaining binding": "100%"}
{"Structure (SMILES)": "C[C@@H](c1ccc(-n2cnc3c(N)ncnc32)cc1)N1CCc2nn(C)c(Cc3ccccc3)c2C1=O", "observed": "binding", "technique": "competition with immobilised ligand", "concentration": "0.1 µM", "remaining binding": "95%"}
{"Structure (SMILES)": "COc1ccnn2ncc(-c3ccnc(N(C)C)n3)c12", "observed": "binding", "concentration": "1 µM", "remaining binding": "100%"}
{"Structure (SMILES)": "O=C(Nc1c[nH]nc1C(=O)NC1CCNCC1)c1cc(F)cc(F)c1", "observed": "binding", "technique": "competition with immobilised ligand", "concentration": "1 µM", "remaining binding": "100%"}
{"Structure (SMILES)": "CN(C)c1ncc(F)c(-c2cnn3ncccc23)n1", "observed": "binding", "concentration": "1 µM", "remaining binding": "100%"}
{"Structure (SMILES)": "O=C(c1ccc(Nc2nccc(-c3cc4ccccc4s3)n2)cc1)N1CCC(N2CCCC2)CC1", "observed": "binding", "technique": "competition with immobilised ligand", "concentration": "1 µM", "remaining binding": "100%"}
{"Structure (SMILES)": "Cn1cc(Cl)c2c(Oc3c(F)cc(Nc4cc(Cl)nc(N)n4)cc3F)ccnc21", "observed": "cell-free assay", "technique": "competition with immobilised ligand", "concentration": "0.1 µM", "remaining binding": "97%"}
{"Structure (SMILES)": "CN(C)c1nccc(-c2cnn3ncccc23)n1", "observed": "binding", "concentration": "1 µM", "remaining binding": "87%"}
{"Structure (SMILES)": "Cc1cnc(Nc2ccc(C(=O)N3CCC(N4CCCC4)CC3)cc2)nc1-c1cc2ccccc2s1", "observed": "binding", "technique": "competition with immobilised ligand", "concentration": "1 µM", "remaining binding": "100%"}
{"Structure (SMILES)": "C[C@@H]1CN(c2cc(-c3nn(C)c4ccc(OC5(C)CC5)cc34)ncn2)C[C@H](C)O1", "observed": "cell-free assay", "technique": "competition with immobilised ligand", "concentration": "1 µM", "remaining binding": "100%"}
{"Structure (SMILES)": "COc1cnc(Nc2cccc(S(N)(=O)=O)c2)nc1N1CCN(c2ccccc2)C(=O)C1", "observed": "binding", "technique": "competition with immobilised ligand", "concentration": "1 µM", "remaining binding": "100%"}
